According to ChEMBL document CHEMBL4689842, “EUbOPEN Chemogenomics Library wave 1” (2021):

Test system: U2OS
Assay: Multiplex assay against U2OS
Format: toxicity, cell-based
Conditions: human
How it was run: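 Phenotypes for tubulin, mitochondrial mass and membrane permeability are expressed as per cents of healthy-nucleus cells. Cells were stained live at seeding with Hoechst33342, BioTracker Green Microtubule Cytoskeleton Dye, MitoTracker Red and Annexin V Alexa Fluor 680, then imaged after compound addition on a CQ1 microscope at 37°C and 5% CO2. Machine-learning gating in CellPathfinder separated Hoechst high-intensity objects from normal cells, divided normal cells by nuclear state (healthy, pyknosed, fragmented) and divided pyknosed cells into mitotic or apoptotic.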

[1] = 12 h, 1 µM, compound concentration 1 uM, replicate 1
[2] = 12 h, 1 µM, compound concentration 1 uM, replicate 2
[3] = 12 h, 10 µM, compound concentration 10 uM, replicate 1
[4] = 12 h, 10 µM, compound concentration 10 uM, replicate 2
[5] = 24 h, 1 µM, compound concentration 1 uM, replicate 1
[6] = 24 h, 1 µM, compound concentration 1 uM, replicate 2
[7] = 24 h, 10 µM, compound concentration 10 uM, replicate 1
[8] = 24 h, 10 µM, compound concentration 10 uM, replicate 2

With O=C(Nc1cccnn1)N1CCC(=Cc2cccc(Oc3ccc(C(F)(F)F)cn3)c2)CC1 the “Population Apoptotic (%)” value [1] was 36%, the “Population Fragmented Nuclei (%)” value [1] was 1% and the “Population Healthy Nuclei (%)” value [1] was 87%. The “Population Hoechst High Intensity Objects (%)” value [1] was 3%, the “Population Membrane Permeable-Phenotype (%)” value [1] was 33% and the “Population Mitochondria Different-Phenotype (%)” value [1] was 5%. The “Population Mitotic Cells (%)” value [1] was 63%, the “Population Normal (%)” value [1] was 96% and the “Population Pyknosed Nuclei (%)” value [1] was 10%. The “Population Tubulin-Different-Phenotype (%)” value [1] was 26%, the “Total Cell Count” value [1] was 187 and the “Population Apoptotic (%)” value [2] was 14%. For the same compound, the “Population Fragmented Nuclei (%)” value [2] was 13%, the “Population Healthy Nuclei (%)” value [2] was 78% and the “Population Hoechst High Intensity Objects (%)” value [2] was 16%. For the same compound, the “Population Membrane Permeable-Phenotype (%)” value [2] was 30%, the “Population Mitochondria Different-Phenotype (%)” value [2] was 24% and the “Population Mitotic Cells (%)” value [2] was 85%. For the same compound, the “Population Normal (%)” value [2] was 83%, the “Population Pyknosed Nuclei (%)” value [2] was 7% and the “Population Tubulin-Different-Phenotype (%)” value [2] was 18%. The “Total Cell Count” value [2] was 101, the “Population Apoptotic (%)” value [3] was 83% and the “Population Fragmented Nuclei (%)” value [3] was 4%. For the same compound, the “Population Healthy Nuclei (%)” value [3] was 92%, the “Population Hoechst High Intensity Objects (%)” value [3] was 3% and the “Population Membrane Permeable-Phenotype (%)” value [3] was 8%. The “Population Mitochondria Different-Phenotype (%)” value [3] was 22%, the “Population Mitotic Cells (%)” value [3] was 16% and the “Population Normal (%)” value [3] was 96%. For the same compound, the “Population Pyknosed Nuclei (%)” value [3] was 3%, the “Population Tubulin-Different-Phenotype (%)” value [3] was 22% and the “Total Cell Count” value [3] was 311. The “Population Apoptotic (%)” value [4] was 0%, the “Population Fragmented Nuclei (%)” value [4] was 8% and the “Population Healthy Nuclei (%)” value [4] was 91%. For the same compound, the “Population Hoechst High Intensity Objects (%)” value [4] was 15%, the “Population Membrane Permeable-Phenotype (%)” value [4] was 12% and the “Population Mitochondria Different-Phenotype (%)” value [4] was 24%. For the same compound, the “Population Mitotic Cells (%)” value [4] was 0%, the “Population Normal (%)” value [4] was 84% and the “Population Pyknosed Nuclei (%)” value [4] was 0%. The “Population Tubulin-Different-Phenotype (%)” value [4] was 16%, the “Total Cell Count” value [4] was 336 and the “Population Apoptotic (%)” value [5] was 18%. For the same compound, the “Population Fragmented Nuclei (%)” value [5] was 2%, the “Population Healthy Nuclei (%)” value [5] was 83% and the “Population Hoechst High Intensity Objects (%)” value [5] was 2%. The “Population Membrane Permeable-Phenotype (%)” value [5] was 21%, the “Population Mitochondria Different-Phenotype (%)” value [5] was 11% and the “Population Mitotic Cells (%)” value [5] was 81%. The “Population Normal (%)” value [5] was 97%, the “Population Pyknosed Nuclei (%)” value [5] was 14% and the “Population Tubulin-Different-Phenotype (%)” value [5] was 17%. The “Total Cell Count” value [5] was 250, the “Population Apoptotic (%)” value [6] was 27% and the “Population Fragmented Nuclei (%)” value [6] was 10%. For the same compound, the “Population Healthy Nuclei (%)” value [6] was 79%, the “Population Hoechst High Intensity Objects (%)” value [6] was 14% and the “Population Membrane Permeable-Phenotype (%)” value [6] was 19%. For the same compound, the “Population Mitochondria Different-Phenotype (%)” value [6] was 22%, the “Population Mitotic Cells (%)” value [6] was 72% and the “Population Normal (%)” value [6] was 85%. For the same compound, the “Population Pyknosed Nuclei (%)” value [6] was 10%, the “Population Tubulin-Different-Phenotype (%)” value [6] was 11% and the “Total Cell Count” value [6] was 114. The “Population Apoptotic (%)” value [7] was 33%, the “Population Fragmented Nuclei (%)” value [7] was 2% and the “Population Healthy Nuclei (%)” value [7] was 95%. For the same compound, the “Population Hoechst High Intensity Objects (%)” value [7] was 3%, the “Population Membrane Permeable-Phenotype (%)” value [7] was 5% and the “Population Mitochondria Different-Phenotype (%)” value [7] was 20%. The “Population Mitotic Cells (%)” value [7] was 66%, the “Population Normal (%)” value [7] was 96% and the “Population Pyknosed Nuclei (%)” value [7] was 2%. For the same compound, the “Population Tubulin-Different-Phenotype (%)” value [7] was 26%, the “Total Cell Count” value [7] was 221 and the “Population Apoptotic (%)” value [8] was 83%. The “Population Fragmented Nuclei (%)” value [8] was 4%, the “Population Healthy Nuclei (%)” value [8] was 89% and the “Population Hoechst High Intensity Objects (%)” value [8] was 7%. For the same compound, the “Population Membrane Permeable-Phenotype (%)” value [8] was 8%, the “Population Mitochondria Different-Phenotype (%)” value [8] was 31% and the “Population Mitotic Cells (%)” value [8] was 16%. For the same compound, the “Population Normal (%)” value [8] was 92%, the “Population Pyknosed Nuclei (%)” value [8] was 5% and the “Population Tubulin-Different-Phenotype (%)” value [8] was 14%. For the same compound, the “Total Cell Count” value [8] was 231.
